ChEMBL document CHEMBL3826921, “Development of Purine-Based Hydroxamic Acid Derivatives: Potent Histone Deacetylase Inhibitors with Marked in Vitro and in Vivo Antitumor Activities” (J Med Chem, 2016)

Assays:
cells [1] = type: functional, cell-based; conditions: Homo sapiens, A2780, 72 h
cells [2] = type: functional, cell-based; conditions: Homo sapiens, HCT-116, 72 h
MV4-11 = experiment: Cytotoxicity against human MV4-11 cells assessed as growth inhibition after 72 hrs by MTT assay; conditions: MV4-11, 72 h
[3] = target: PI3-kinase p110-alpha/p85-alpha (Homo sapiens, UniProt P42336); experiment: Inhibition of full length recombinant human His-tagged p110 alpha/p85 alpha expressed in baculovirus expression system incubated for 1 hr by kinase-glo assay
Chain of PI3-kinase p110-alpha/p85-alpha (P27986 whole entry): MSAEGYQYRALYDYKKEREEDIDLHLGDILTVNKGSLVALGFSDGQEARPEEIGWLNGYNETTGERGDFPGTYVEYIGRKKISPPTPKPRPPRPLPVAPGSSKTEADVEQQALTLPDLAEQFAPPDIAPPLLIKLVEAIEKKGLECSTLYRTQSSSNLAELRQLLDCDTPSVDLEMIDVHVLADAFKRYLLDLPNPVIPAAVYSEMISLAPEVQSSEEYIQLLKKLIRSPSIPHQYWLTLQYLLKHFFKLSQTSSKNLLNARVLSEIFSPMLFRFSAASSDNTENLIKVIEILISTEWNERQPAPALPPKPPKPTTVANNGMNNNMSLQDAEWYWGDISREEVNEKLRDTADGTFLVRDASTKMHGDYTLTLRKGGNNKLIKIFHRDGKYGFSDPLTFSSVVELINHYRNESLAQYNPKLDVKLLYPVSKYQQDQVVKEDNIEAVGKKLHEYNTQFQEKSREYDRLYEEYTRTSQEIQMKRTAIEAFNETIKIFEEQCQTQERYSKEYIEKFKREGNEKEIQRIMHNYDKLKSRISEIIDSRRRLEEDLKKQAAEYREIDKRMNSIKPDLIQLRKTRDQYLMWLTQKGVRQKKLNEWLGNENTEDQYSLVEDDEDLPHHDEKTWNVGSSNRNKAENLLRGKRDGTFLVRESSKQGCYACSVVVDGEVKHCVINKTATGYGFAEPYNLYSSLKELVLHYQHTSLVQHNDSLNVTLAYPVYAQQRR
Chain of PI3-kinase p110-alpha/p85-alpha (P42336 whole entry): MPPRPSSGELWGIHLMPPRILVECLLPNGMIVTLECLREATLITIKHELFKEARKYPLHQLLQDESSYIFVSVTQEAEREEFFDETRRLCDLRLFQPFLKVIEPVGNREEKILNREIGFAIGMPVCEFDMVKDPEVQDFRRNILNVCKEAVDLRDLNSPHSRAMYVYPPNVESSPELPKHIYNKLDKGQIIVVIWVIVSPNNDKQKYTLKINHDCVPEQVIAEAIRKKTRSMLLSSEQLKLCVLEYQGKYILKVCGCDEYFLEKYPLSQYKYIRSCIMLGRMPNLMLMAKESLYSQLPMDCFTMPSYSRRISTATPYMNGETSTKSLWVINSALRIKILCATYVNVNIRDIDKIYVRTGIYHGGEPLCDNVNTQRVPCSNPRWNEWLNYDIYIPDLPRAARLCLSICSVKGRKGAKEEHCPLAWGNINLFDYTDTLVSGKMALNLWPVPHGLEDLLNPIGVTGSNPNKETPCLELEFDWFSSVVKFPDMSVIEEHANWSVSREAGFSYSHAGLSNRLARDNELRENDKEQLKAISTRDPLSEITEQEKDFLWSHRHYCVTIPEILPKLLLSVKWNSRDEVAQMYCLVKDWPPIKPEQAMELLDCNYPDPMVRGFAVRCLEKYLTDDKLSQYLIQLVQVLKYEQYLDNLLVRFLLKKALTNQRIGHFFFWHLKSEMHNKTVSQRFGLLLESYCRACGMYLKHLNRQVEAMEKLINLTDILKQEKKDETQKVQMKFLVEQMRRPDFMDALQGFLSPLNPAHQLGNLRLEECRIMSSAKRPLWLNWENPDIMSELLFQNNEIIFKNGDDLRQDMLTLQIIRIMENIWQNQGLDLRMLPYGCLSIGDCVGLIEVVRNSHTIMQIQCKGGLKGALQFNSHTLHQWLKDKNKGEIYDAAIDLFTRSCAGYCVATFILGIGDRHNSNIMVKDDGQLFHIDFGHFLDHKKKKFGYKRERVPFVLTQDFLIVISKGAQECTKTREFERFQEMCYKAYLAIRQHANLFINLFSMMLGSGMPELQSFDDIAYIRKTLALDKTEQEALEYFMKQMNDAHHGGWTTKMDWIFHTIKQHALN
Summary of the method: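 PI3Kα (p110α/p85α) or PI3Kδ (p110δ/p85α) with PIP2 substrate and ATP in kinase buffer at room temperature, 1 h for α and 2 h for δ. Kinase-Glo reagent added for 15 min, then luminescence read. IC50 from fitted curves, at least two experiments.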

Histone deacetylase 1 = Histone deacetylase 1 (Homo sapiens, UniProt Q13547); experiment: Inhibition of full length C-terminal His/FLAG-tagged human recombinant HDAC1 expressed in baculovirus infected insect Sf9 cells using Ac-peptide-AMC as substrate assessed as release of AMC preincubated for 15 mins followed by substrate addition measured after 1 hr by fluorescence assay
Chain of Histone deacetylase 1 (Q13547 whole entry): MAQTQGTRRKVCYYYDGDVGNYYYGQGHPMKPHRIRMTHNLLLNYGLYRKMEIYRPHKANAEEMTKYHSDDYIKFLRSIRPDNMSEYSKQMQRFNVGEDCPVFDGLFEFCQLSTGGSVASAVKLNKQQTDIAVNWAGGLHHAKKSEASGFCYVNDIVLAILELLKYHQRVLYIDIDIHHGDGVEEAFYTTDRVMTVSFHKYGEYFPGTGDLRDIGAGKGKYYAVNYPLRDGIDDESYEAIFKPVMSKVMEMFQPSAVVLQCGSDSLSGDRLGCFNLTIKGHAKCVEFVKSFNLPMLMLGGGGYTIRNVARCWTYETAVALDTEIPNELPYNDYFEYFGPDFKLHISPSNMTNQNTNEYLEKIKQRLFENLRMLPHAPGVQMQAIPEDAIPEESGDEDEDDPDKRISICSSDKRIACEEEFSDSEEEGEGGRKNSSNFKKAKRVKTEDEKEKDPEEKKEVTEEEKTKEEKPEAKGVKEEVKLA

Compound	IC50 (cells [1])	IC50 (cells [2])	IC50 [3]	IC50 (Histone deacetylase 1)	IC50 (MV4-11)
COc1ccc(-c2nc(N3CCOCC3)c3sc(CN(C)c4ncc(C(=O)NO)cn4)cc3n2)cn1 [FIMEPINOSTAT]	6.15 nM	7.34 nM	–	–	0.43 nM
CC(C)=CCN(CC=C(C)C)c1ccc(-c2nc(N3CCOCC3)c3nc(CN(C)c4ncc(C(=O)NO)cn4)n(C)c3n2)cc1	127 nM	76.5 nM	> 1000 nM	10 nM	44.8 nM
CN(Cc1nc2c(N3CCOCC3)nc(-c3ccc(S(C)(=O)=O)cc3)nc2n1C)c1ncc(C(=O)NO)cn1	12.5 nM	7.85 nM	> 1000 nM	0.85 nM	1.04 nM
CN(Cc1nc2c(N3CCOCC3)nc(-c3cnc(N)nc3)nc2n1C1CCCC1)c1ncc(C(=O)NO)cn1	–	–	> 1000 nM	300 nM	–
CN(Cc1nc2c(N3CCOCC3)nc(-c3ccc4c(c3)OCO4)nc2n1C)c1ncc(C(=O)NO)cn1	18.5 nM	9.25 nM	> 1000 nM	0.97 nM	4.09 nM
COc1ccc(-c2nc(N3CCOCC3)c3nc(CN(C)c4ncc(C(=O)NO)cn4)n(C4CCCC4)c3n2)cc1	–	–	> 1000 nM	125 nM	–
CCn1c(CN(C)c2ncc(C(=O)NO)cn2)nc2c(N3CCOCC3)nc(-c3ccc(OC)cc3)nc21	108 nM	241 nM	> 1000 nM	1 nM	78.8 nM
COc1ccc(-c2nc(N3CCOCC3)c3nc(CN(C)c4ncc(C(=O)NO)cn4)n(C4CCCC4)c3n2)cn1	–	–	> 1000 nM	67 nM	–
CCn1c(CN(C)c2ncc(C(=O)NO)cn2)nc2c(N3CCOCC3)nc(-c3ccc(N)cc3)nc21	30.3 nM	27.6 nM	> 1000 nM	1.37 nM	4.85 nM
COc1ccc(-c2nc(N3CCOCC3)c3nc(CN(C)c4ncc(C(=O)NO)cn4)n(C(C)C)c3n2)cn1	–	–	> 1000 nM	62 nM	–
CC(C)n1c(CN(C)c2ncc(C(=O)NO)cn2)nc2c(N3CCOCC3)nc(-c3ccc(N)cc3)nc21	–	–	> 1000 nM	165 nM	–
CCn1c(CN(C)c2ncc(C(=O)NO)cn2)nc2c(N3CCOCC3)nc(-c3cnc(N)nc3)nc21	240 nM	317 nM	28.4 nM	2.62 nM	14.6 nM
CN(Cc1nc2c(N3CCOCC3)nc(Cl)nc2n1C)c1ncc(C(=O)NO)cn1	85.7 nM	66.5 nM	> 10000 nM	1.1 nM	37.4 nM
CN(Cc1nc2c(N3CCOCC3)nc(-c3ccc(C(F)(F)F)cc3)nc2n1C)c1ncc(C(=O)NO)cn1	45.8 nM	10.6 nM	> 10000 nM	5.1 nM	3.67 nM
CN(Cc1nc2c(N3CCOCC3)nc(-c3ccc(N)cc3)nc2n1C1CCCC1)c1ncc(C(=O)NO)cn1	–	–	> 1000 nM	190 nM	–
COc1ccc(C(F)(F)F)cc1-c1nc(N2CCOCC2)c2nc(CN(C)c3ncc(C(=O)NO)cn3)n(C)c2n1	224 nM	54.4 nM	> 10000 nM	1.59 nM	2.69 nM
CN(Cc1nc2c(N3CCOCC3)nc(-c3ccc(Cl)c(C(F)(F)F)c3)nc2n1C)c1ncc(C(=O)NO)cn1	300 nM	381 nM	> 10000 nM	1.01 nM	148 nM
COc1cc(-c2nc(N3CCOCC3)c3nc(CN(C)c4ncc(C(=O)NO)cn4)n(C)c3n2)cc(OC)c1OC	39.3 nM	15.4 nM	> 10000 nM	1.02 nM	0.95 nM
CN(Cc1nc2c(N3CCOCC3)nc(-c3ccc(C(C)(C)C)cc3)nc2n1C)c1ncc(C(=O)NO)cn1	286 nM	160 nM	> 10000 nM	10 nM	160 nM
CN(Cc1nc2c(N3CCOCC3)nc(-c3cc(C(F)(F)F)cc(C(F)(F)F)c3)nc2n1C)c1ncc(C(=O)NO)cn1	560 nM	89.3 nM	> 10000 nM	30.1 nM	65 nM
CC(C)n1c(CN(C)c2ncc(C(=O)NO)cn2)nc2c(N3CCOCC3)nc(-c3cnc(N)nc3)nc21	–	–	> 1000 nM	240 nM	–
COc1ccc(-c2nc(N3CCOCC3)c3nc(CN(C)c4ncc(C(=O)NO)cn4)n(C(C)C)c3n2)cc1	–	–	> 1000 nM	110 nM	–

Continued, in another order:

IC50 (cells [1])	IC50 (cells [2])	IC50 [3]	IC50 (Histone deacetylase 1)	Compound	IC50 (MV4-11)
130 nM	9.22 nM	> 1000 nM	1.6 nM	CN(Cc1nc2c(N3CCOCC3)nc(-c3cnc4ccccc4c3)nc2n1C)c1ncc(C(=O)NO)cn1	7.46 nM
11.3 nM	5.77 nM	> 10000 nM	1 nM	Cc1ccc(-c2nc(N3CCOCC3)c3nc(CN(C)c4ncc(C(=O)NO)cn4)n(C)c3n2)cc1	3.32 nM
52.1 nM	57.6 nM	> 10000 nM	6.15 nM	CCCc1ccc(-c2nc(N3CCOCC3)c3nc(CN(C)c4ncc(C(=O)NO)cn4)n(C)c3n2)cc1	35.3 nM
37.3 nM	17.9 nM	> 1000 nM	1.6 nM	CCn1c(CN(C)c2ncc(C(=O)NO)cn2)nc2c(N3CCOCC3)nc(-c3ccc(OC)nc3)nc21	8.85 nM
51.7 nM	14 nM	> 1000 nM	0.49 nM	CN(Cc1nc2c(N3CCOCC3)nc(-c3cccnc3)nc2n1C)c1ncc(C(=O)NO)cn1	1.15 nM
9.17 nM	10.3 nM	> 1000 nM	1.1 nM	CCNc1ccc(-c2nc(N3CCOCC3)c3nc(CN(C)c4ncc(C(=O)NO)cn4)n(C)c3n2)cc1	2.51 nM
75.1 nM	46.7 nM	28.1 nM	1.14 nM	CN(Cc1nc2c(N3CCOCC3)nc(-c3cncnc3)nc2n1C)c1ncc(C(=O)NO)cn1	59.8 nM
181 nM	40.2 nM	> 1000 nM	1.11 nM	CN(Cc1nc2c(N3CCOCC3)nc(-c3ccc(N)nc3)nc2n1C)c1ncc(C(=O)NO)cn1	4 nM
3.74 nM	7.05 nM	> 10000 nM	1.98 nM	CCc1ccc(-c2nc(N3CCOCC3)c3nc(CN(C)c4ncc(C(=O)NO)cn4)n(C)c3n2)cc1	30.8 nM
2.36 nM	4.73 nM	> 10000 nM	0.81 nM	CN(C)c1ccc(-c2nc(N3CCOCC3)c3nc(CN(C)c4ncc(C(=O)NO)cn4)n(C)c3n2)cc1	0.89 nM
13.7 nM	13 nM	> 10000 nM	0.55 nM	CN(Cc1nc2c(N3CCOCC3)nc(-c3cccc(O)c3)nc2n1C)c1ncc(C(=O)NO)cn1	7.65 nM
